Results taken from ChEMBL document CHEMBL3797076, “5-HT2 receptor affinity, docking studies and pharmacological evaluation of a series of 1,3-disubstituted thiourea derivatives” (Eur J Med Chem, 2016).
The source made the active and inactive calls. No cut-off for these calls is given here.

How the values were obtained:
Mus musculus [1] = experiment: Inhibition of 5-HTP-induced head twitch response in ddY mouse at >=1 mg/kg, po administered 1 hr before 5-HTP injection measured after 30 mins relative to untreated control; assay type: functional
Mus musculus [2] = experiment: Inhibition of (+/-)DOI-induced head twitch response in Albino Swiss mouse at 5 mg/kg, ip administered 60 mins before (+/-)DOI injection measured for 20 mins relative to untreated control; assay type: functional
How it was run: (§1)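 Male Albino Swiss mice; compounds suspended in 0.5% methylcellulose, injected i.p. 60 min before (±)DOI 2.5 mg/kg i.p.; head twitches counted over 20 min. Mean ± SEM, percent reduction versus DOI-treated group; one-way ANOVA with Bonferroni post hoc test.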

Mus musculus [3] = experiment: Antinociceptive activity in Albino Swiss mouse assessed as inhibition of acetic acid-induced writhing response at 0.1 ED50, ip administered 60 mins prior to test measured for 10 mins; assay type: functional, organism-based
How it was run: (§2)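 Male Albino Swiss mice, i.p. dosing in 0.5% methylcellulose 60 min beforehand; 0.6% acetic acid injected i.p., writhing episodes counted for 10 min beginning 5 min after acid. Mean ± SEM; one-way ANOVA with Dunnett's test vs control.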

[4] = biological target: 5-hydroxytryptamine receptor 2A (Rattus norvegicus, UniProt P14842); experiment: Displacement of [3H]ketanserin from 5HT2A receptor in Sprague-Dawley rat brain cortex incubated for 15 mins
5-hydroxytryptamine receptor 2A, sequence (P14842 whole entry): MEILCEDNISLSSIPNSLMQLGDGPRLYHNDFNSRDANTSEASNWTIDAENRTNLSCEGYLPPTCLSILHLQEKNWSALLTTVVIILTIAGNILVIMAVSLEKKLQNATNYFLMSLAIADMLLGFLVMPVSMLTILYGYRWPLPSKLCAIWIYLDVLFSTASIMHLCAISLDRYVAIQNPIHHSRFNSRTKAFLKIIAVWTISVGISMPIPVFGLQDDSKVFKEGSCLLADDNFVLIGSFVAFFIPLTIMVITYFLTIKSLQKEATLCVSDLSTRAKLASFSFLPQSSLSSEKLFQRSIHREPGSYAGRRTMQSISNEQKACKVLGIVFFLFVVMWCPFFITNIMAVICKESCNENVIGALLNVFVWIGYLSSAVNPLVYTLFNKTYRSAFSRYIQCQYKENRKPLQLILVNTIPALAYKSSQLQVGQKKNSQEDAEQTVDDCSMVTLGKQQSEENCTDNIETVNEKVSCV
How it was run: (§3)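 Rat frontal cortex homogenized in 50 mM Tris-HCl, 0.5 mM EDTA, 10 mM MgCl2, pH 7.4, washed, resuspended with 0.1% ascorbate and pargyline. Triplicates: 5-HT2A used 0.4 nM [3H]ketanserin, cinanserin for nonspecific binding; 5-HT2C used 1 nM [3H]mesulergine, mianserin nonspecific, 100 nM spiperone added. 15 min at 37 C, glass-fiber filtration.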

[5] = biological target: T1, 5-hydroxytryptamine receptor 2C (Rattus norvegicus, UniProt P08909); experiment: Displacement of [3H]mesulergine from 5HT2C receptor in Sprague-Dawley rat brain cortex incubated for 15 mins; how it was run: as §3
T1 sequence (P08909 whole entry): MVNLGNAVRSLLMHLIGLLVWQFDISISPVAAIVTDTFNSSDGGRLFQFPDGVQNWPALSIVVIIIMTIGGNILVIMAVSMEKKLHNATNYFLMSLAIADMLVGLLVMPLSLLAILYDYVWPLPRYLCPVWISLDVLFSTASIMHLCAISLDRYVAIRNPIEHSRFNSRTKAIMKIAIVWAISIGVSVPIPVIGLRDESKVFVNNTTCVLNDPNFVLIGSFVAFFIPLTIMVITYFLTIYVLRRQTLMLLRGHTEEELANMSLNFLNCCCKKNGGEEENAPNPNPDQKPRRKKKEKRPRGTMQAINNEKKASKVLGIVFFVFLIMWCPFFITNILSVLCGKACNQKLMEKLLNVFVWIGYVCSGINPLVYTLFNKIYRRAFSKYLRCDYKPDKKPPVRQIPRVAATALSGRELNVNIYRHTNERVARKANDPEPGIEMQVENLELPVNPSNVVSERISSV

Mus musculus [6] = experiment: Inhibition of amphetamine-induced hyperlocomotion in Albino Swiss mouse at 0.1 ED50, ip administered 60 mins prior to test measured for 30 mins by photoresistor actometer analysis; assay type: functional
How it was run: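 Single male Albino Swiss mice; compound i.p. 60 min and amphetamine 5 mg/kg s.c. 30 min before test. Photoresistor actometers (circular cage, two light beams) counted beam crossings over 30 min; mean ± SEM, Dunnett's test vs control.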

Mus musculus [7] = experiment: Neurotoxicity in Albino Swiss mouse assessed as induction of myorelaxation at 0.0125 to 0.1 ED50, ip after 60 mins by chimney test; assay type: toxicity, organism-based; conditions: in vivo, 1 h
Mus musculus [8] = experiment: Neurotoxicity in Albino Swiss mouse assessed as induction of myorelaxation at 0.0125 to 0.1 ED50, ip after 60 mins by rotarod test; assay type: toxicity, organism-based; conditions: in vivo, 1 h
Mus musculus [9] = experiment: Neurotoxicity in Albino Swiss mouse assessed as impairment in motor coordination at 0.0125 to 0.1 ED50, ip after 60 mins by chimney test; assay type: toxicity, organism-based; conditions: in vivo, 1 h
Mus musculus [10] = experiment: Neurotoxicity in Albino Swiss mouse assessed as impairment in motor coordination at 0.0125 to 0.1 ED50, ip after 60 mins by rotarod test; assay type: toxicity, organism-based; conditions: in vivo, 1 h
Mus musculus [11] = experiment: Toxicity in ip dosed Albino Swiss mouse assessed as loss of righting reflex administered 60 mins before test measured up to 48 hrs; assay type: organism-based; conditions: in vivo
How it was run: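 Acute toxicity in male Albino Swiss mice by Litchfield-Wilcoxon method: ED50 for loss of righting reflex after i.p. dosing, observed at 15, 30, 60, 180 min and 24, 48 h.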

Mus musculus [12] = experiment: Toxicity in Albino Swiss mouse assessed as inhibition of spontaneous locomotor activity at 0.1 ED50, ip administered 60 mins before test measured for 30 mins by photoresistor actometer analysis; assay type: organism-based; conditions: in vivo, 0.5 h
How it was run: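 Spontaneous locomotion of single male Albino Swiss mice recorded in two-beam photoresistor actometers as beam crossings for 30 min, beginning 60 min after i.p. compound (suspension in 0.5% methylcellulose).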

Mus musculus [13] = experiment: Inhibition of 5-HTP-induced head twitch response in Albino Swiss mouse at 0.1 ED50, ip administered 60 mins before 5-HTP injection relative to untreated control; assay type: functional
How it was run: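 Male Albino Swiss mice given compound i.p. (0.1 ED50, 0.5% methylcellulose) 60 min before the test; L-5-HTP 230 mg/kg i.p. injected immediately before. Head twitches counted; mean ± SEM, Dunnett's test vs control.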

Mus musculus [14] = experiment: Antinociceptive activity in Albino Swiss mouse assessed as inhibition of acetic acid-induced writhing response at 0.025 to 0.05 ED50, ip administered 60 mins prior to test measured for 10 mins; assay type: functional, organism-based; how it was run: as §2
Mus musculus [15] = experiment: Antinociceptive activity in Albino Swiss mouse assessed as inhibition of acetic acid-induced writhing response at 0.05 ED50, ip administered 60 mins prior to test measured for 10 mins in presence of opioid receptor antagonist naloxone; assay type: functional, organism-based
Mus musculus [16] = experiment: Anticonvulsant activity in Albino Swiss mouse assessed as protection against pentetrazol-induced tonic seizure at 0.1 ED50, ip administered 60 mins prior to test relative to untreated control; assay type: functional
How it was run: (§4)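 Male Albino Swiss mice (18-30 g); compound given i.p. as suspension in 0.5% methylcellulose 60 min before test; pentylenetetrazole 110 mg/kg s.c. Scored as number of mice with clonic seizures, tonic convulsions and deaths per animals tested; Fisher's exact test vs solvent control.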

Mus musculus [17] = experiment: Anticonvulsant activity in Albino Swiss mouse assessed as protection against pentetrazol-induced clonic seizure at 0.1 ED50, ip administered 60 mins prior to test relative to untreated control; assay type: functional; how it was run: as §4
Mus musculus [18] = experiment: Protection against pentetrazol-induced mortality in Albino Swiss mouse at 0.05 ED50, ip administered 60 mins prior to test; assay type: functional, organism-based; how it was run: as §4
Mus musculus [19] = experiment: Decrease in body temperature in Albino Swiss mouse at 0.1 ED50, ip administered 60 mins before test measured 60 to 120 mins post dose; assay type: functional, organism-based
How it was run: (§5)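 Normothermic male Albino Swiss mice; rectal temperature by thermistor thermometer. Baseline taken as mean of readings at 60 and 30 min before dosing; i.p. dose (0.1 ED50, 0.5% methylcellulose vehicle) then readings at 30, 60, 90, 120 min (to 180 min for some). Change = final minus initial; Bonferroni post hoc test.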

Mus musculus [20] = experiment: Inhibition of (+/-)DOI-induced head twitch response in Albino Swiss mouse at 36.55 mg/kg, ip administered 60 mins before (+/-)DOI injection measured for 20 mins relative to untreated control; assay type: functional; how it was run: as §1
Mus musculus [21] = experiment: Inhibition of (+/-)DOI-induced head twitch response in ip dosed Albino Swiss mouse administered 60 mins before (+/-)DOI injection measured for 20 mins; assay type: functional, organism-based; how it was run: as §1
Mus musculus [22] = experiment: Protection against pentetrazol-induced mortality in Albino Swiss mouse at 0.1 ED50, ip administered 60 mins prior to test relative to untreated control; assay type: functional
How it was run: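 Male Albino Swiss mice (18–30 g). Compound given i.p. as suspension in 0.5% methylcellulose (10 mL/kg), 60 min before test; controls got vehicle. Dose expressed as fraction of ED50 (loss of righting reflex within 48 h). Convulsions induced by pentylenetetrazole 110 mg/kg s.c.; dead animals counted per group (n=10; control n=16). Significance vs control by Fisher's exact test.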

Mus musculus [23] = experiment: Effect on body temperature in Albino Swiss mouse at 0.1 ED50, ip administered 60 mins before test measured 30 to 180 mins post dose; assay type: functional, organism-based; how it was run: as §5
Mus musculus [24] = experiment: Inhibition of (+/-)DOI-induced head twitch response in Albino Swiss mouse at 73.1 mg/kg, ip administered 60 mins before (+/-)DOI injection measured for 20 mins relative to untreated control; assay type: functional; how it was run: as §1
Mus musculus [25] = experiment: Anticonvulsant activity in Albino Swiss mouse assessed as protection against pentetrazol-induced clonic seizure at 0.05 ED50, ip administered 60 mins prior to test relative to untreated control; assay type: functional, organism-based; how it was run: as §4
Mus musculus [26] = experiment: Increase in body temperature in Albino Swiss mouse at 0.1 ED50, ip administered 60 mins before test measured 30 to 90 mins post dose; assay type: functional, organism-based; how it was run: as §5
Mus musculus [27] = experiment: Antinociceptive activity in Albino Swiss mouse assessed as inhibition of acetic acid-induced writhing response at 0.1 ED50, ip administered 60 mins prior to test measured for 10 mins in presence of opioid receptor antagonist naloxone; assay type: functional, organism-based
Mus musculus [28] = experiment: Inhibition of (+/-)DOI-induced head twitch response in Albino Swiss mouse at 28.6 mg/kg, ip administered 60 mins before (+/-)DOI injection measured for 20 mins relative to untreated control; assay type: functional; how it was run: as §1
Mus musculus [29] = experiment: Increase in body temperature in Albino Swiss mouse at 0.1 ED50, ip administered 60 mins before test measured 30 to 180 mins post dose; assay type: functional, organism-based; how it was run: as §5
Mus musculus [30] = experiment: Decrease in body temperature in Albino Swiss mouse at 0.1 ED50, ip administered 60 mins before test measured 30 to 120 mins post dose; assay type: functional, organism-based; how it was run: as §5

Compound	inhibition (Mus musculus [3])	Ki [4] [µM]	Ki [5] [µM]	inhibition (Mus musculus [6])	Activity (Mus musculus [7])	Activity (Mus musculus [8])	Activity (Mus musculus [9])	Activity (Mus musculus [10])	ED50 (Mus musculus [11]) [mg/kg]	Activity (Mus musculus [12])	inhibition (INH) (Mus musculus [13]) [%]	inhibition (Mus musculus [14])	inhibition (Mus musculus [15])	Activity (Mus musculus [17])	also measured
O=C(c1ccc(F)cc1)C1CCN(CCn2c(=O)[nH]c3ccccc3c2=O)CC1 [KETANSERIN]															inhibition (INH) (Mus musculus [1]): >80%; inhibition in vivo at 5 mg/kg (Mus musculus [2]): 100%
O=[N+]([O-])c1cc(NC(=S)NCc2ccccc2)ccc1Cl	Active	> 10	> 10	inactive	Non-toxic	Non-toxic	Non-toxic	Non-toxic	909	Non-toxic	70.5	Active	Active	43.75%	Activity (Mus musculus [16]): 43.75%; Activity (Mus musculus [18]): Active; Activity (Mus musculus [19]): Active
O=[N+]([O-])c1cc(NC(=S)Nc2ccccc2)ccc1Cl		> 10	> 10												
FC(F)(F)c1cccc(NC(S)=NCc2ccccc2)c1	Active	0.0006	> 10	Active	Non-toxic	Non-toxic	Non-toxic	Non-toxic	731.3	Non-toxic	73.3	Active	Active	40%	inhibition in vivo at 36.55 mg/kg (Mus musculus [20]): 69.4%; inhibition (Mus musculus [21]): Dose-dependent effect; Activity (Mus musculus [16]): 46.66%; Activity (Mus musculus [22]): Active; Activity (Mus musculus [23]): inactive; inhibition in vivo at 73.1 mg/kg (Mus musculus [24]): 72.2%
Cc1nc2sccn2c(=O)c1CCN1CCC(=C(c2ccc(F)cc2)c2ccc(F)cc2)CC1 [RITANSERIN]															inhibition (INH) (Mus musculus [1]): >80%
O=C(NC(=S)Nc1ccc(Cl)c([N+](=O)[O-])c1)c1ccccc1		> 10	> 10							Non-toxic					
O=[N+]([O-])c1cc(NC(=S)Nc2ccccc2Cl)ccc1Cl		> 10	> 10							Non-toxic					
FC(F)(F)c1cccc(NC(=S)NCCc2ccccc2)c1	Active	> 10	> 10		Non-toxic	Non-toxic	Non-toxic	Non-toxic	709.6	Non-toxic		Active	Active		inhibition (INH) (Mus musculus [6]): 42.48%; inhibition (Mus musculus [13]): inactive; Activity (Mus musculus [16]): 46.66%; Activity (Mus musculus [22]): 48.33%; Activity (Mus musculus [25]): inactive; Activity (Mus musculus [23]): inactive
COc1ccc(NC(=S)Nc2cccc(C(F)(F)F)c2)cc1		> 10	> 10	Active	Non-toxic	Non-toxic	Non-toxic	Non-toxic	771.4	Non-toxic				inactive	inhibition (Mus musculus [13]): inactive; Activity (Mus musculus [26]): Active
FC(F)(F)c1cccc(NC(=S)Nc2ccccc2Cl)c1	Active	> 10	> 10		Non-toxic	Non-toxic	Non-toxic	Non-toxic	2000	Toxic	72.4				inhibition (Mus musculus [27]): Active
Fc1ccc(NC(=S)Nc2cccc(C(F)(F)F)c2)cc1Cl		4.3e-05	> 10		Non-toxic	Non-toxic	Non-toxic	Non-toxic	286.2	Non-toxic				inactive	inhibition (INH) (Mus musculus [6]): 47.3%; inhibition (Mus musculus [13]): inactive; inhibition in vivo at 28.6 mg/kg (Mus musculus [28]): 51.6%; inhibition (Mus musculus [21]): Dose-dependent effect; Activity (Mus musculus [29]): Active
CC(NC(=S)Nc1ccc(Cl)c([N+](=O)[O-])c1)c1ccccc1 (configuration not stated)	Active	> 10	> 10	inactive	Non-toxic	Non-toxic	Non-toxic	Non-toxic	1031.3	Non-toxic	89	Active	Active	inactive	Activity (Mus musculus [30]): Active
